Columns and labels:
[1] = molecular target: T1, Bcl-2-related protein A1 (Homo sapiens, UniProt Q16548); test: Inhibition of N-terminal FITC BH3 peptide binding to GST-tagged Bfl1 by time resolved-FRET assay
T1 sequence (Q16548 whole entry): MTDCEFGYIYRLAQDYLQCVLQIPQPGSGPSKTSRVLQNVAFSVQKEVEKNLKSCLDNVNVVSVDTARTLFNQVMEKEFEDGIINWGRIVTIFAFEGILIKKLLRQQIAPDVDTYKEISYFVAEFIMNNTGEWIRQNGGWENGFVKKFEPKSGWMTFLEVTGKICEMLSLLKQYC
In short: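 10-point 2-fold dilution series in 10% final DMSO, in duplicate wells. FITC-Bid (5.6 nM) plus Tb-antibody (2.5 nM) was then added and incubated 4 h at room temperature. TR-FRET read at ex 340 nm, signal taken as the 520/490 nm emission ratio.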

[2] = molecular target: T1, Bcl-2-related protein A1; test: Inhibition of N-terminal FITC BH3 peptide binding to GST-tagged Bfl1 by fluorescence polarization assay
In short: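 Then FITC-Bid BH3 peptide (5.6 nM working solution) was added and incubated 4 h at room temperature. Ten concentrations in 10% DMSO. Fluorescence polarization read at ex 485/em 530 nm. IC50 from sigmoidal dose-response non-linear regression.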

Row | Compound | IC50 [1] | IC50 [2]
1 | CN1CCN(C2=CC(=O)N(c3ccc(Cl)cc3)C2=O)CC1 | > 10000 nM | > 10000 nM
2 | O=C1C(Cl)=C(NCCO)C(=O)N1c1ccc(Cl)c(Cl)c1 | > 50000 nM | > 50000 nM
3 | CN(C)C1=C(Cl)C(=O)N(c2ccc(Cl)c(Cl)c2)C1=O | 400 nM | 300 nM
4 | O=C1C(Cl)=C(N2CCN(Cc3ccc4c(c3)OCO4)CC2)C(=O)N1c1ccc(Cl)c(Cl)c1 | 2100 nM | 
5 | O=C1C(Cl)=C(N2CCN(C/C=C/c3ccccc3)CC2)C(=O)N1c1ccc(Cl)c(Cl)c1 | 690 nM | 250 nM
6 | CN1CCN(C2CC(=O)N(c3ccc(Cl)c(Cl)c3)C2=O)CC1 (configuration not stated) | > 10000 nM | > 10000 nM
7 | CN1CCN(C2=C(Cl)C(=O)N(c3ccc(Cl)c(Cl)c3)C2=O)CC1 | 800 nM | 600 nM
8 | CN1CCN(C2=C(Cl)C(=O)N(c3cc(Cl)cc(Cl)c3)C2=O)CC1 | 1900 nM | 2400 nM
9 | CN1CCN(C2=C(Cl)C(=O)N(c3ccc(Cl)cc3Cl)C2=O)CC1 | 1400 nM | 
10 | CN1CCN(C2=C(Cl)C(=O)N(c3cccc(Cl)c3Cl)C2=O)CC1 | 2600 nM | 
11 | CN1CCN(C2=C(Cl)C(=O)N(c3ccccc3Cl)C2=O)CC1 | 1000 nM | 3300 nM
12 | CN1CCN(C2=C(Cl)C(=O)N(c3cccc(Cl)c3)C2=O)CC1 | 1200 nM | 2100 nM
13 | Cc1cccc(N2C(=O)C(Cl)=C(N3CCN(C)CC3)C2=O)c1 | 10800 nM | 12600 nM
14 | CN1CCN(C2=C(Cl)C(=O)N(c3cccc([N+](=O)[O-])c3)C2=O)CC1 | 3900 nM | 6800 nM
15 | CN1CCN(C2=C(Cl)C(=O)N(c3ccncc3Cl)C2=O)CC1 | 35600 nM | 29000 nM
16 | O=C1C(Cl)=C(N2CCCC2)C(=O)N1c1ccc(Cl)c(Cl)c1 | > 50000 nM | > 50000 nM
17 | O=C1C(Cl)=C(N2CCCCC2)C(=O)N1c1ccc(Cl)c(Cl)c1 | > 50000 nM | > 50000 nM

Row | Compound | IC50 [1] | IC50 [2]
18 | O=C1C(Cl)=C(NCc2ccccc2)C(=O)N1c1ccc(Cl)c(Cl)c1 | > 50000 nM | > 50000 nM
19 | O=C1C(Cl)=C(N2CCOCC2)C(=O)N1c1ccc(Cl)c(Cl)c1 | 450 nM | 800 nM
20 | CCN1CCN(C2=C(Cl)C(=O)N(c3ccc(Cl)c(Cl)c3)C2=O)CC1 | 1000 nM | 1700 nM
21 | C[C@@H]1CN(C2=C(Cl)C(=O)N(c3ccc(Cl)c(Cl)c3)C2=O)CCN1 | 800 nM | 600 nM
22 | C[C@H]1CN(C2=C(Cl)C(=O)N(c3ccc(Cl)c(Cl)c3)C2=O)CCN1 | 1100 nM | 2200 nM
23 | CC1C(=O)NCCN1C1=C(Cl)C(=O)N(c2ccc(Cl)c(Cl)c2)C1=O (configuration not stated) | 2000 nM | 
24 | CCCCN1CCN(C2=C(Cl)C(=O)N(c3ccc(Cl)c(Cl)c3)C2=O)CC1 | 3300 nM | 10500 nM
25 | O=C1C(Cl)=C(N2CCN(CCO)CC2)C(=O)N1c1ccc(Cl)c(Cl)c1 | 620 nM | 240 nM
26 | O=C1C(Cl)=C(N2CCN(CCOCCO)CC2)C(=O)N1c1ccc(Cl)c(Cl)c1 | 400 nM | 300 nM
27 | O=C1C(Cl)=C(N2CCN(c3ccccc3)CC2)C(=O)N1c1ccc(Cl)c(Cl)c1 | 4100 nM | 4900 nM
28 | COc1ccccc1N1CCN(C2=C(Cl)C(=O)N(c3ccc(Cl)c(Cl)c3)C2=O)CC1 | 6200 nM | 9600 nM
29 | COc1cccc(N2CCN(C3=C(Cl)C(=O)N(c4ccc(Cl)c(Cl)c4)C3=O)CC2)c1 | 5000 nM | 1200 nM
30 | COc1ccc(N2CCN(C3=C(Cl)C(=O)N(c4ccc(Cl)c(Cl)c4)C3=O)CC2)cc1 | 8300 nM | > 10000 nM
31 | Cc1cccc(N2CCN(C3=C(Cl)C(=O)N(c4ccc(Cl)c(Cl)c4)C3=O)CC2)c1 | 8300 nM | > 10000 nM
32 | O=C1C(Cl)=C(N2CCN(c3cccc(C(F)(F)F)c3)CC2)C(=O)N1c1ccc(Cl)c(Cl)c1 | > 10000 nM | > 10000 nM
33 | O=C1C(Cl)=C(N2CCN(Cc3ccccc3)CC2)C(=O)N1c1ccc(Cl)c(Cl)c1 | 1300 nM | 2400 nM

— ChEMBL document CHEMBL1268986, “Inhibition of Bfl-1 with N-aryl maleimides” (Bioorg Med Chem Lett, 2010)
